Experimental data reported in paper PMC2219267 (The Journal of General Physiology, 1996).

Target: T1, band 3 (Homo sapiens, UniProt P02730)
T1 sequence (P02730 1-911): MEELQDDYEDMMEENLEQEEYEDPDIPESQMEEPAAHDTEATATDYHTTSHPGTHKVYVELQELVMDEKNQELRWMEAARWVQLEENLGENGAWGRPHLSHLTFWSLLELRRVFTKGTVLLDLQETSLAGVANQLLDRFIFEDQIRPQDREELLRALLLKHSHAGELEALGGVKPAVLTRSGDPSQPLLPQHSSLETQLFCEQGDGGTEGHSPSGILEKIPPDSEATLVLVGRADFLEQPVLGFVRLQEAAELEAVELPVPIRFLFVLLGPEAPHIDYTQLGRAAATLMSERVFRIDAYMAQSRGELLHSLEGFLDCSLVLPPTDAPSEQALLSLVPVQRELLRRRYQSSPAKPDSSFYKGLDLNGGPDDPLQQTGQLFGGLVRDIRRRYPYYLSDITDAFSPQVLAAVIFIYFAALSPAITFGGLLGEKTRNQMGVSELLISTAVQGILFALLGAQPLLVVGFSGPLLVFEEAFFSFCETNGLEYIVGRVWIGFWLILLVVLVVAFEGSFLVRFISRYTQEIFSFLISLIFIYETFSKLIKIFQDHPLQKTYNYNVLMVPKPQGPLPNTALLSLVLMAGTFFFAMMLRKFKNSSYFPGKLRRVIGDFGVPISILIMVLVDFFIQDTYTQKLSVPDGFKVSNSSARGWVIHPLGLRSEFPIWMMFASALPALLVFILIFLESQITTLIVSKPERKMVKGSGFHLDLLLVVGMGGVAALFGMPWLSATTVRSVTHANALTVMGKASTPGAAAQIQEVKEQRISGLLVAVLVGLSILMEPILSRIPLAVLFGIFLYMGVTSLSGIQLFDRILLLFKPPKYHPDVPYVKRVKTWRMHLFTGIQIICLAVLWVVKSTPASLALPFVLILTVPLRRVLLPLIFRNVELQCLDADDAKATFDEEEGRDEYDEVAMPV
Assay: 125I iodide influx into red blood cells
Type: cell-based
Method in brief: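 Heparinised human blood was washed three times in 150 KH (150 mM KCl, 24 mM sucrose, 20 mM Hepes, pH 7.2 at 0°C), with white cells aspirated, then held at 50% hematocrit. DIDS-treated cells received a 2 mM DIDS stock. Media mixed sucrose, KCl and KI with 5 mM buffer. Above pHo 11, cells were nystatin-loaded to 300 mM Cl-, and CAPS-buffered media were used.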

SMILES: [I-].[K+] [iodide, potassium iodide]
- I- influx as % of Cl- efflux (no citrate, [Clo] 0.28 mM, [Io] 2.2 mM, 0°C): less than 6%
- half-saturation concentration for Io activation of I- influx (pH 10.6, 1.65 mM [Clo]): 26.4 ± 1.8 mM
- I- influx as % of Cl- efflux (pH 11.5, 53 mM [Io], 16.5 mM [Clo]): 16%
- I- influx as % of Cl- efflux (pHo 10.6, 1.65 mM [Clo], up to 15 mM [Io]): less than 10%
